Results of several laboratories.
Lines come from different studies, so protocols differ.
Target: Serine/threonine-protein kinase RIO2 (RIOK2, Homo sapiens, UniProt Q9BVS4)

The remaining binding of N#Cc1ccccc1CSc1nnc2c(n1)[nH]c1ccccc12 is reported as 94% (binding, competition with immobilised ligand; 10 µM).
With N[C@@H]1CCN(c2nccc(-c3cnn4ncccc34)n2)C1 the remaining binding was 37% (binding; 1 µM).
With O=C(c1ccc(Nc2ncc(Cl)c(-c3cc4ccccc4s3)n2)cc1)N1CCC(N2CCCC2)CC1 the remaining binding was 40% (binding, competition with immobilised ligand; 1 µM).
For Cc1cnn2ncc(-c3ccnc(N(C)C)n3)c2c1, the remaining binding was 92% (binding; 1 µM).
With CNC(=O)Nc1ccc2c(c1)[C@@]1(CC2)OC(=O)N(CC(=O)N(Cc2ccc(F)cc2)[C@@H](C)C(F)(F)F)C1=O the remaining binding was 83% (cell-free assay, competition with immobilised ligand; 1 µM).
For O=C(NCC1CCOCC1)c1n[nH]cc1NC(=O)c1c(F)cccc1F, the remaining binding was 35% (binding, competition with immobilised ligand; 1 µM).
For O=c1nc(-c2ccccn2)sc2ccccc12, the remaining binding was 94% (binding, competition with immobilised ligand; 1 µM).
CC(C)(C)c1ccc(-c2nc(CBr)nn2-c2cccc(O)c2)cc1 has a remaining binding of 84% (cell-free assay, competition with immobilised ligand; 10 µM).
For c1ccc(N2CCN(Cc3nc4ccccc4[nH]3)CC2)nc1, the remaining binding was 100% (binding, competition with immobilised ligand; 1 µM).
For CN(C)c1ncc(F)c(-c2cnn3ncccc23)n1, the remaining binding was 78% (binding; 1 µM).
FC(F)(F)Oc1cccc(-c2cnc3ccc(-c4ccncc4)nn23)c1 has a remaining binding of 7.7% (binding, competition with immobilised ligand; 5 µM).
CC1=C(C#N)C(c2ccc3c(c2)c(NC(=O)c2ccccc2C)nn3C)C(C#N)=C(C)N1 gave a remaining binding of 65% (cell-free assay, competition with immobilised ligand; 1 µM).
C[C@H]1CCN(c2nccc(-c3cnn4ncccc34)n2)C1 has a remaining binding of 90% (binding; 1 µM).
For CC(=O)N1CCC(c2ccc(C(=O)NC3=NCCN3)cc2C(F)(F)F)CC1, the remaining binding was 93% (cell-free assay, competition with immobilised ligand; 1 µM).
C[C@@H]1CN(c2ccc3ncc(-c4ccc5[nH]nc(C6CC6)c5c4)n3n2)C[C@H](C)O1 gave a remaining binding of 76% (binding, competition with immobilised ligand; 50 nM).
With O=C(c1ccc(Nc2ncc(Cl)c(-c3ccc(Cl)s3)n2)cc1)N1CCC(N2CCCC2)CC1 the remaining binding was 49% (binding, competition with immobilised ligand; 1 µM).
COc1cnc(Nc2cccc(S(N)(=O)=O)c2)nc1N1CCN(c2ccccc2)C(=O)C1 has a remaining binding of 100% (binding, competition with immobilised ligand; 1 µM).
The remaining binding of O=C(NCCCN1CCOCC1)c1ccc(Nc2nccc(-c3cc4ccccc4s3)n2)cc1 is reported as 47% (binding, competition with immobilised ligand; 1 µM).
CS(=O)(=O)N1CCCC(NC(=O)[C@H](CCC2CCCCC2)NC(=O)c2ccc(CNc3ncnc4c3nnn4-c3ccccc3)cc2)C1 (some centres unmarked) gave a remaining binding of 99% (cell-free assay, competition with immobilised ligand; 0.1 µM).
CN(C)c1nccc(-c2cnn3ncccc23)n1 has a remaining binding of 84% (binding; 1 µM).
With COc1ncc2cc3ccccc3nc2c1C#N the remaining binding was 91% (cell-free assay, competition with immobilised ligand; 5 µM).
With CC(C)(O)c1cncc(-c2nc3ccc(F)cc3n2C2CC2)c1 the remaining binding was 100% (cell-free assay, competition with immobilised ligand; 1 µM).
With CNC(=O)[C@@H]1CC[C@@H](n2c(-c3ccc4cnccc4c3)nc3ccc(C(=O)NCc4cccc(C(N)=O)c4)cc32)C1 the remaining binding was 97% (binding, competition with immobilised ligand; 1 µM).
